Compound activity: PubChem BioAssay, Johns Hopkins Ion Channel Center
TRPC4 block = blocks the mouse TRPC4 cation channel | Q9QUQ5 | HEK293 TRPC4beta/mu-opioid, DAMGO-evoked Fluo4 calcium flux; stronger effect = lower value | B-score at 10 µM | 300,000 tested, 0.39% active | AID 2247;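 active means B-score over 3 SD under the library average, no early fluorescence shift, positive overall ratio signal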
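Signal: kinetic Fluo4 fluorescence imaging of calcium influx. Material: stable TRPC4beta/mu-opioid receptor HEK293 cells. Probe or stimulus: DAMGO in two steps, submaximal then maximal.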
TRPC6 inh = inhibitors of mouse TRPC6 channel | Q61143 | 310,000 tested, 1.1% active | AID 2553 | HEK293-TRPC6, membrane potential dye, ACh-evoked depolarization; stronger effect = lower value | B-score at 10 µM;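 active means B-score under library mean minus 3 SD, initial fluorescence not abnormally high, positive integrated signal ratio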;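 further: B-score derived from integrated fluorescence ratio over the kinetic read; more negative B-score means stronger inhibition of depolarization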
TRPC6 act = activates the mouse TRPC6 cation channel. Q61143. HEK293-TRPC6 membrane potential dye fluorescence; stronger effect = higher value. B-score at 10 µM. 310,000 tested, 0.13% active. AID 2550;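 active means B-score of the integrated fluorescence ratio above library mean plus 3 SD, and starting fluorescence ratio within library mean plus 5 SD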;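 further: higher score means more depolarization so channel activation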
TRPC4 agonist = activators of mouse TRPC4 channel. B-score at 10 µM. HEK293 TRPC4beta/mu-opioid, Fluo4 calcium fluorescence; stronger effect = higher value. 310,000 tested, 0.49% active. AID 2237;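 active means B-score above 5 SD of library B-scores, and initial fluorescence ratio not above library mean plus 5 SD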;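 further: positive B-score marks a calcium rise read as TRPC4 activation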
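System: HEK293 cells stably co-expressing mouse TRPC4beta and mu-opioid receptor; Schedule: Fluo4 dye loading 45 min at room temperature, 110 s recording; Detection: Fluo4 fluorescence, kinetic; Evaluation: B-scored integrated calcium fluorescence ratio; Controls: buffer (low) and maximal DAMGO (high).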
TRPC4 PAM = TRPC4 (mouse) allosteric potentiation | Q9QUQ5 | 310,000 tested, 0.42% active | B-score at 10 µM | HEK293 TRPC4beta/mu-opioid, DAMGO EC20, Fluo-4 Ca2+ flux; stronger effect = higher value;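 active means B-score of calcium response area above 5 SD of library B-scores, with initial fluorescence ratio within 5 SD of library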
TRPC4 sel inh 2 = second check of whether TRPC6 inhibitors also affect mouse TRPC4; shares compounds with TRPC6 inh; 920 tested, 42% active; HEK293 TRPC4/MOR, membrane potential dye fluorescence; channel activated by saturating DAMGO dose; inhibition, % at 10 µM;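 active means compounds whose fluorescence signal differed from control wells by over 3 SD, either direction, in both duplicate plates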
TRPC4 spec = mouse TRPC4 off-target activity of TRPC6 inhibitors; shares compounds with TRPC6 inh; activity change, negative = inhibition, % at 10 µM; 920 tested, 61% active; HEK293 TRPC4/mu-opioid, membrane potential fluorescence;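 active means rise or fall in signal beyond 3 SD of buffer-only wells in both replicate plates, either sign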;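 further: integrated kinetic ratio of fluorescence range over baseline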
HEK293 MPD ctr 2-1 = second counter-screen for TRPC6 inhibitors: parental HEK293 cells; shares compounds with TRPC6 inh; parental HEK293 membrane potential dye fluorescence; maximal acetylcholine challenge after compound addition; signal change vs control, % at 10 µM; 920 tested, 31% active;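 active means membrane potential signal moving either way by over 3 SD of the maximum-effect control, in both duplicate plates, meaning non-specific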
HEK293 MPD ctr-1 = parental HEK293 nonspecific activity of TRPC6 inhibitors. 920 tested, 60% active. AID 2780. membrane potential signal change, % at 10 µM. parental HEK293 membrane potential dye fluorescence. shares compounds with TRPC6 inh;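 active means membrane potential signal shifting up or down by more than 3 SD of buffer-only wells, on both duplicate plates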
HEK293 MPD ctr-2 = counter-screen for TRPC6 modulators: effect in parental HEK293 cells; shares compounds with TRPC6 inh; membrane potential signal change, % at 10 µM; membrane potential dye fluorescence; 2,400 tested, 51% active;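 active means membrane potential signal moves up or down beyond 5 SD from buffer-only wells, on both duplicate plates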
HEK293 MPD ctr 2-2 = second counter-screen for TRPC6 modulators: effect in parental HEK293 cells | 2,400 tested, 14% active | membrane potential dye fluorescence; after compound, maximal acetylcholine stimulation | inhibition, % at 10 µM | shares compounds with TRPC6 inh;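 active means membrane potential signal drops by more than 5 SD from the mean control signal, in both duplicate plates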
TRPC4/MOR mod = tests whether TRPC6 modulators also affect mouse TRPC4; shares compounds with TRPC6 inh; HEK293 TRPC4/mu-opioid, membrane potential fluorescence; percent change from control (negative = decrease, positive = increase), % at 10 µM; 2,400 tested, 69% active;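 active means membrane potential signal moved up or down beyond 5 SD of buffer control wells, in both duplicate plates, actives on both sides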
TRPC4/MOR inh 2 = second check of whether TRPC6 modulators also affect mouse TRPC4; shares compounds with TRPC6 inh; HEK293 TRPC4/mu-opioid, membrane potential dye fluorescence; stimulated with maximal-effect DAMGO; inhibition, % at 10 µM; 2,400 tested, 55% active; AID 488928;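 active means drop in membrane potential signal beyond 5 SD of the control wells in both duplicate plates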;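 further: TRPC4 counter screen for TRPC6 hits run under conditions tuned for TRPC6 not TRPC4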
TRPC6 block conf = confirmation of mouse TRPC6 inhibitors. shares compounds with TRPC6 inh. inhibition, % at 10 µM. 3,300 tested, 43% active. HEK293-TRPC6, membrane potential dye, ACh-evoked depolarization;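 active means fluorescence ratio falls more than 5 SD below the full-stimulation control mean, in both duplicate runs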;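 further: integrated fluorescence ratio of peak minus minimum over baseline after agonist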
TRPC6 act confirm = confirmation of mouse TRPC6 activators | shares compounds with TRPC6 inh | HEK293-TRPC6 membrane potential dye fluorescence, FDSS | activation, % at 10 µM | 2,800 tested, 11% active;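 active means ratio signal rise beyond 5 SD above unstimulated control wells' mean, seen in both duplicate runs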
Each line names hits and unclear results; the compound was inactive in the other large screens (follow-up assays come after a bar, where shown). Only some compounds are listed: those with a hit (about 2.3% of all), similar ones and a draw of the others.

C[n+]1ccccc1/C=C/c1ccc([N+](=O)[O-])cc1	TRPC6 inh -7.3 | HEK293 MPD ctr-2 -250% | HEK293 MPD ctr 2-2 110% | TRPC4/MOR mod -40% | TRPC4/MOR inh 2 52% | TRPC6 block conf 64% | TRPC6 act confirm inactive
CCOc1ccccc1CSc1nc2ccccc2[nH]1	TRPC6 inh -5.8 | HEK293 MPD ctr-2 inactive | HEK293 MPD ctr 2-2 inactive | TRPC4/MOR mod inactive | TRPC4/MOR inh 2 inactive | TRPC6 block conf inactive | TRPC6 act confirm inactive
COc1ccc(N/C(N)=N/c2nc(C)cc(C)n2)c(OC)c1	TRPC6 inh -5.1 | HEK293 MPD ctr-2 -86% | HEK293 MPD ctr 2-2 inactive | TRPC4/MOR mod -12% | TRPC4/MOR inh 2 inactive | TRPC6 block conf inactive | TRPC6 act confirm inactive
O=[N+]([O-])c1cc([N+](=O)[O-])c2c(=Nc3ccccc3)n(-c3ccccc3)n(O)c2c1	TRPC6 inh -7.15 | TRPC4 sel inh 2 49.5% | TRPC4 spec -13.5% | HEK293 MPD ctr 2-1 inactive | HEK293 MPD ctr-1 -183.5% | TRPC6 block conf inactive | TRPC6 act confirm inactive
CC(C)c1ccc(NC(=O)CN2C(=O)NC3(CCCC3)C2=O)cc1	none
c1coc(CNc2ncnc3sc4c(c23)CCCCC4)c1	none
COC(=O)c1ccc(C)c(-n2c(=O)n(Cc3ccccc3)c(=O)c3[nH]cnc32)c1	none
CCOc1ccc(NC(=O)CC2C(=O)N(CC)C(=S)N2CCNC(C)=O)cc1 (stereo unspecified)	TRPC6 inh -5.5 | HEK293 MPD ctr-2 inactive | HEK293 MPD ctr 2-2 inactive | TRPC4/MOR mod inactive | TRPC4/MOR inh 2 inactive | TRPC6 block conf inactive | TRPC6 act confirm inactive
Cc1cccc(CNc2ncc(-c3cccc([N+](=O)[O-])c3)n2C)c1	TRPC6 inh -5.9 | HEK293 MPD ctr-2 -74% | HEK293 MPD ctr 2-2 inactive | TRPC4/MOR mod -26% | TRPC4/MOR inh 2 57% | TRPC6 block conf inactive | TRPC6 act confirm inactive
COc1ccccc1Nc1nc(N)nc(CSC(=S)N2CCCCC2)n1	TRPC6 inh -9.5, TRPC6 act 11 | HEK293 MPD ctr-2 inactive | HEK293 MPD ctr 2-2 inactive | TRPC4/MOR mod inactive | TRPC4/MOR inh 2 inactive | TRPC6 block conf inactive | TRPC6 act confirm inactive
CCS(=O)(=O)N1Cc2ccccc2CC1C(=O)N(C)CC(=O)Nc1cccc(F)c1 (stereo unspecified)	none
O=c1[nH]c(CN2CCN(c3ccc([N+](=O)[O-])cc3)CC2)nc2ccsc12	none
CCCN1CCN(C(=S)Nc2ccccc2C(F)(F)F)CC1	none
CC(C)CC1CCCCC1OC(=O)C[N+]1(C)CCCCC1 (stereo unspecified)	TRPC6 inh -8.7 | TRPC4 sel inh 2 inactive | TRPC4 spec inactive | HEK293 MPD ctr 2-1 16% | HEK293 MPD ctr-1 inactive | TRPC6 block conf 87% | TRPC6 act confirm inactive
C=CCN=C1NN=C(c2ccc3c(c2)OCCO3)CS1	none
COc1ccc(-c2nnc3sc(-c4ccccn4)nn23)cc1	none
COCCNC(=O)c1c[nH]c2ccc(S(=O)(=O)N3CCC4(CC3)OCCO4)cc2c1=O	none
CCCOc1ccc(C(O)(CCC)CCN2CCCCC2)cc1 (stereo unspecified)	none
COc1ccc(CCn2c(=N)c(C(=O)N3CCN(C)CC3)cc3c(=O)n4ccccc4nc32)cc1	TRPC6 inh -7.2 | HEK293 MPD ctr-2 -274% | HEK293 MPD ctr 2-2 84% | TRPC4/MOR mod -50% | TRPC4/MOR inh 2 62% | TRPC6 block conf 68% | TRPC6 act confirm inactive
CSc1nc(NCC(C)C)c2c3c(sc2n1)CN(C)CC3	none
CN(C)CCCOC(=O)C1c2ccccc2Oc2ccccc21	TRPC6 inh -8.5 | TRPC4 sel inh 2 inactive | TRPC4 spec 7.3% | HEK293 MPD ctr 2-1 28% | HEK293 MPD ctr-1 7.4% | TRPC6 block conf 63%
COCC(C)NC(=O)c1ccc(CN2CCc3ccccc3C2)cc1 (stereo unspecified)	TRPC6 inh -6.93 | TRPC4 sel inh 2 inactive | TRPC4 spec inactive | HEK293 MPD ctr 2-1 inactive | HEK293 MPD ctr-1 0.8% | TRPC6 block conf inactive | TRPC6 act confirm inactive
Clc1ccc(-c2cn(-c3ccccc3)c3[n+]2CCS3)cc1	TRPC6 inh -7.4 | HEK293 MPD ctr-2 -96% | HEK293 MPD ctr 2-2 58% | TRPC4/MOR mod -16% | TRPC4/MOR inh 2 inactive | TRPC6 block conf 48% | TRPC6 act confirm inactive
COc1ccc(C(=O)NCCc2nnc(SCC(=O)Nc3ccccc3F)n2C)cc1	none
CCN1CCCC1CNC(=O)c1ccc(Sc2ccc(F)cc2)c([N+](=O)[O-])c1 (stereo unspecified)	TRPC6 inh -8.2 | HEK293 MPD ctr-2 inactive | HEK293 MPD ctr 2-2 inactive | TRPC4/MOR mod inactive | TRPC4/MOR inh 2 56% | TRPC6 block conf 52% | TRPC6 act confirm inactive
Cc1cc(-c2ccccc2)nc(N2CCN(c3ccccn3)CC2)n1	none
O=C(N/N=C/C=C/c1ccccc1)NC1CCCCC1	none
CCOC(=O)c1ccc(NC(=S)NCc2ccc(S(N)(=O)=O)cc2)cc1	TRPC6 inh -5.3 | HEK293 MPD ctr-2 inactive | HEK293 MPD ctr 2-2 inactive | TRPC4/MOR mod inactive | TRPC4/MOR inh 2 inactive | TRPC6 block conf 48%
